Laboratory results from ChEMBL document CHEMBL1152497, “Ligand-based design and synthesis of novel sodium channel blockers from a combined phenytoin-lidocaine pharmacophore” (Bioorg Med Chem, 2009).
Structures can show the parent of a compound that is named as a salt. Calls of active or inactive are those of the source. The calls are words filed in the database; no cut-off is given here.

Columns and labels:
[1] = Displacement of [3H]-BTX-B from neuronal voltage-gated sodium channel in rat cerebral cortex synaptoneurosomes; type: tissue-based
How it was run: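 Rat forebrain membranes incubated with [3H]-batrachotoxin (30–60 Ci/mmol) in 50 mM HEPES pH 7.4 with 130 mM choline chloride, 37 °C, 60 min. Stopped by rapid vacuum filtration onto glass fiber filters, and filter radioactivity compared with control. Percent inhibition at 5–7 concentrations spanning the IC50, each in triplicate. IC50 by Probit analysis of the concentration versus percent binding curve. Aconitine 1 μM as positive control.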

[2] = Lipophilicity, log P of the compound; type: physicochemical; conditions: octanol/water
How it was run: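 logP calculated with a chemical properties tool, not measured.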

[3] = organism: Rattus norvegicus; test: Displacement of [3H]-BTX-B from neuronal voltage-gated sodium channel in rat cerebral cortex synaptoneurosomes at 40 uM; type: tissue-based
How it was run: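 Single-concentration screen at 40 μM. Rat forebrain membranes with [3H]-batrachotoxin (30–60 Ci/mmol) in 50 mM HEPES pH 7.4 containing 130 mM choline chloride, 37 °C for 60 min. Rapid vacuum filtration onto glass fiber filters, and trapped radioactivity compared with control values to give percent displacement. Aconitine 1 μM as positive control.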

[4] = biological target: Sodium channel protein type 2 subunit alpha (Homo sapiens) (UniProt Q99250); test: Inhibition of human Nav1.2 channel expressed in HEK293 cells assessed as blocked of sodium current elicited at +10 mV for 12 mins from holding potential -100 mV at 100 uM by patch clamp method; type: cell-based; design: scale not given: the % may be the effect or the level left; conditions: in the assay text read “12 ms” for “12 mins”
How it was run: (§1)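 Whole-cell patch clamp on HEK293 cells stably expressing human Nav1.2, grown in DMEM/F12 with 10% FBS, penicillin/streptomycin and G418 at 37 °C, 5% CO2. Step to +10 mV for 12 ms from −100 mV holding. Pipette contains CsCl/BAPTA (pH 7.4); bath contains 130 mM NaCl (pH 7.4). DMSO at most 0.3%, 20–22 °C, ≥75% series-resistance compensation. Compound at 100 μM, followed by washout; n = 4.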

[5] = biological target: Sodium channel protein type 2 subunit alpha (Homo sapiens) (UniProt Q99250); test: Inhibition of human Nav1.2 channel expressed in HEK293 cells assessed as blocked of sodium current elicited at +10 mV for 12 mins from holding potential -100 mV at 100 uM measured after washout by patch clamp method; type: cell-based; conditions: in the assay text read “12 ms” for “12 mins”; how it was run: as §1

Sequence of Sodium channel protein type 2 subunit alpha (Homo sapiens) (Q99250 whole entry, looked up): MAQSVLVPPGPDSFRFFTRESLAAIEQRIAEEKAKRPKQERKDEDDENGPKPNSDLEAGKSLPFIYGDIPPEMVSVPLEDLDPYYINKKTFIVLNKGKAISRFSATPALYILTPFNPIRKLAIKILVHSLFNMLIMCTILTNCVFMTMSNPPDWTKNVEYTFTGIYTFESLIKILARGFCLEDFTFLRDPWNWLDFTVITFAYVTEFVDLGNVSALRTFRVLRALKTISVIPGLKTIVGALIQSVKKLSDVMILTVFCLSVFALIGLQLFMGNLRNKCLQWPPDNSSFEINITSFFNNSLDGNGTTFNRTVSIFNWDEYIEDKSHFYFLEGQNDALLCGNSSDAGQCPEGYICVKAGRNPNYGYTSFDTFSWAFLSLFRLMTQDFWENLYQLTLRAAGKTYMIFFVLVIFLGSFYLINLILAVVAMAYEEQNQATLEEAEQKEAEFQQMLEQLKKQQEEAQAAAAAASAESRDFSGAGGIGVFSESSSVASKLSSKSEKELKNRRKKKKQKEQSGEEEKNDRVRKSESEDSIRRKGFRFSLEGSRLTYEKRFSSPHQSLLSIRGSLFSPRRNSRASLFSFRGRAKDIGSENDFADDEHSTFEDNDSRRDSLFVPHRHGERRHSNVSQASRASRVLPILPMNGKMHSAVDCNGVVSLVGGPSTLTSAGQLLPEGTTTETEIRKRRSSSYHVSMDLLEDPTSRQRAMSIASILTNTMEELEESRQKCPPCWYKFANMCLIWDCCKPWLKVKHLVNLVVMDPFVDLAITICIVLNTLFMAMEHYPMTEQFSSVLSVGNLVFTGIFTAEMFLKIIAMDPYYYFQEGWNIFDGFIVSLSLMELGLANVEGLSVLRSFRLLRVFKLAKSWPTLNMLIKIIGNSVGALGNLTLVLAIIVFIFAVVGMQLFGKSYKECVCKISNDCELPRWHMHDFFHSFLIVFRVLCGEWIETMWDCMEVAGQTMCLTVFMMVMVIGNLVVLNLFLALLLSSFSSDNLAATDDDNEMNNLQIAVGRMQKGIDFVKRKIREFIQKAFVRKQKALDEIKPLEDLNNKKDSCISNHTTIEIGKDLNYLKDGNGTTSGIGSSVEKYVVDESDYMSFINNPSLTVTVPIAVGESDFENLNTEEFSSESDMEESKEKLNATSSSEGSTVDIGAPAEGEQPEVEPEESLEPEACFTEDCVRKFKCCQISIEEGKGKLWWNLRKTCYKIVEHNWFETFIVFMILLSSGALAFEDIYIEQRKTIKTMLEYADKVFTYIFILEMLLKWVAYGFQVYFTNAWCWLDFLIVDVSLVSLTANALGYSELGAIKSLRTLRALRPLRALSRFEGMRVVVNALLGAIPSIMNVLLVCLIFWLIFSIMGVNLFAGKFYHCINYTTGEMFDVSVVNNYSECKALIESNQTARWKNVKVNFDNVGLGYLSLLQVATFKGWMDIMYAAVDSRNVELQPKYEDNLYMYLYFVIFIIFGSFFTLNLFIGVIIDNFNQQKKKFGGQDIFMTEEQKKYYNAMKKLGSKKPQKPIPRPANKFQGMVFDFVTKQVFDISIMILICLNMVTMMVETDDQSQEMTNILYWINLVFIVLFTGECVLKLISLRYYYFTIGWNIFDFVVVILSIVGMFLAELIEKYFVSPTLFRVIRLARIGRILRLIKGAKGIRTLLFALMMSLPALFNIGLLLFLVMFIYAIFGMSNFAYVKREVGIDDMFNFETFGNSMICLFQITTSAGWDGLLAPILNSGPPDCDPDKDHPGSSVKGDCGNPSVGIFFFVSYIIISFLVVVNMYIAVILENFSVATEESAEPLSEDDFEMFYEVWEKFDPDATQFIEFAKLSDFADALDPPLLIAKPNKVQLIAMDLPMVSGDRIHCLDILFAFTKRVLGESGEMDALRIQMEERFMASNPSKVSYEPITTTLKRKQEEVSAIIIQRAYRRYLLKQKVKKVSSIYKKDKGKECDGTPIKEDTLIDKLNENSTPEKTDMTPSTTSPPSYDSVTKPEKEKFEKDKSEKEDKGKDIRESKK

Structure (SMILES) | IC50 [1] | logP [2] | other results
CCCCC1(c2ccccc2C)NC(=O)NC1=O (stereo unspecified) | 225 µM | – | –
O=C1C(c2ccccc2)N2CCCCCN1C2=O (stereo unspecified) | 427 µM | 2.51 | –
CCCNC(C)C(=O)Nc1ccccc1C (stereo unspecified) [PRILOCAINE] | 53.7 µM | 2.18 | –
CCCCOc1cc(C(=O)NCCN(CC)CC)c2ccccc2n1 [DIBUCAINE] | – | 3.77 | –
CCCOc1cc(N)ccc1C(=O)OCCN(CC)CC [PROPOXYCAINE HYDROCHLORIDE] | 24 µM | 2.42 | –
O=C1NC(=O)C(c2ccccc2)(C2CCCCC2)N1 (stereo unspecified) | 58 µM | – | –
O=C1NC(=O)C(c2ccccc2)(c2ccccc2)N1 [PHENYTOIN] | 40 µM | – | –
CCN1C(=O)NC(=O)C1(C)c1ccccc1 (stereo unspecified) | 720 µM | – | –
CC1CCCCN1CCCOC(=O)c1ccccc1 (stereo unspecified) [PIPEROCAINE] | 12.9 µM | 3.01 | –
CCCCCCCC1(c2ccccc2)NC(=O)NC1=O (stereo unspecified) | 5 µM | – | –
CCCCCCCC(O)(C(N)=O)c1ccccc1 (stereo unspecified) | 9 µM | – | –
O=C1C(c2ccccc2)N2CCCCN1C2=O (stereo unspecified) | 700 µM | 2.01 | –
CCN(CC)CC(=O)Nc1ccc(C2(c3ccccc3)NC(=O)NC2=O)cc1 (stereo unspecified) | – | – | Activity [3]: 50%
CCCN(CC)C(CC)C(=O)Nc1c(C)cccc1C (stereo unspecified) [ETIDOCAINE] | – | 3.87 | –
CCOc1ccc(C(=O)OCCN(CC)CC)cc1 [PARETHOXYCAINE] | 24 µM | 2.74 | –
CCCCCCC1(c2cc(C)c(NC(=O)CN(CC)CC)c(C)c2)NC(=O)NC1=O (stereo unspecified) | – | – | Activity [3]: 68%
CCCCCCCCCC(O)(C(N)=O)c1cc(C)c(NC(=O)CN(CC)CC)c(C)c1 (stereo unspecified) | – | – | Activity [3]: 63%
CC(CNC1CCCCC1)OC(=O)c1ccccc1 (stereo unspecified) [HEXYLCAINE] | 7.1 µM | 3.34 | –
CCCCCCCCC1(c2ccccc2)NC(=O)NC1=O (stereo unspecified) | 5 µM | 4.96 | –
CCCC1(c2ccccc2)NC(=O)NC1=O (stereo unspecified) | 162 µM | – | –
O=C1NC(=O)C2(CCCCc3ccccc32)N1 (stereo unspecified) | 251 µM | – | –

Structure (SMILES) | IC50 [1] | logP [2] | other results
CCCCCCC1(c2ccccc2)NC(=O)NC1=O (stereo unspecified) | 13 µM | – | –
CCCCC1(c2ccc(C)cc2)NC(=O)NC1=O (stereo unspecified) | 95 µM | – | –
CCCCC1(c2ccccc2)NC(=O)NC1=O (stereo unspecified) | 103 µM | – | –
CC12C(=O)NC(=O)N1CCc1ccccc12 (stereo unspecified) | 250 µM | – | –
CCCCNc1ccc(C(=O)OCCN(C)C)cc1 [TETRACAINE] | – | 3.27 | –
COC(=O)[C@H]1[C@@H](OC(=O)c2ccccc2)C[C@@H]2CC[C@H]1N2C [COCAINE] | 49 µM | 1.82 | –
CCOC(=O)c1ccc(N)cc1 [BENZOCAINE] | 910 µM | 1.39 | –
CCCCCCCC1(c2cc(C)c(NC(=O)CN(CC)CC)c(C)c2)NC(=O)NC1=O (stereo unspecified) | – | – | Activity [3]: 71%
CCN(CC)CC(=O)Nc1ccc(C(O)(C(N)=O)c2ccccc2)cc1 (stereo unspecified) | – | – | Activity [3]: 4%
CCCCCCCC(O)(C(N)=O)c1cc(C)c(NC(=O)CN(CC)CC)c(C)c1 (stereo unspecified) | – | – | Activity [3]: 83%; Activity [4]: 67.7%; Activity [5]: inactive
CCN(CC)CC(=O)Nc1c(C)cc(C(O)(C(N)=O)c2ccccc2)cc1C (stereo unspecified) | – | – | Activity [3]: 16%
CCN(CC)CCOC(=O)c1ccc(N)cc1 [PROCAINE] | 110 µM | 2.53 | –
O=C1NC(=O)C2(CCc3ccccc32)N1 (stereo unspecified) | 2110 µM | – | –
O=C1NC(=O)C2(CCCc3ccccc32)N1 (stereo unspecified) | 851 µM | – | –
CCN(CC)CC(=O)Nc1c(C)cc(C2(c3ccccc3)NC(=O)NC2=O)cc1C (stereo unspecified) | – | – | Activity [3]: 49%
O=C1NC(=O)C2(CCCCCc3ccccc32)N1 (stereo unspecified) | 251 µM | – | –
CCCCCC1(c2ccccc2)NC(=O)N(C)C1=O (stereo unspecified) | 39 µM | 2.96 | –
CCCCC1(c2cccc(C)c2)NC(=O)NC1=O (stereo unspecified) | 58 µM | – | –
CCCOc1ccc(C(=O)OCCN(CC)CC)cc1N [PROPARACAINE] | 2 µM | 2.42 | –
CCCCCCCCCC1(c2cc(C)c(NC(=O)CN(CC)CC)c(C)c2)NC(=O)NC1=O (stereo unspecified) | – | – | Activity [3]: 69%
